Test results reported in the EternaBench riboswitch data.

Test system: MS2 coat protein
Test: apparent Kd, MS2 coat protein; higher = weaker binding; RNA-MaP array; FMN 200 µM where present
Summary of the method: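 The apparent Kd is the median of filtered binding-curve fits, one per cluster, to green signal normalised to red-channel RNA signal and control-cluster median Fmax. The clusters were on Illumina sequencing chips, and stalled E. coli RNA polymerase had transcribed the designs on them. Titration used SNAP-549-labelled MS2 coat protein from 0.7 or 1.5 nM, doubling to 3 µM, without and then with constant ligand, in 100 mM Tris-HCl pH 7.5, 80 mM KCl, 4 mM MgCl2, BSA, DTT, yeast tRNA and Tween-20.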

[1] = designed as: OFF switch for flavin mononucleotide, no ligand
[2] = ligand present: flavin mononucleotide, designed as: OFF switch for flavin mononucleotide
[3] = designed as: ON switch for flavin mononucleotide, no ligand
[4] = ligand present: flavin mononucleotide, designed as: ON switch for flavin mononucleotide

Sequence	apparent Kd [1] [nM]	apparent Kd [2] [nM]	apparent Kd [3] [nM]	apparent Kd [4] [nM]
UCAUCAACGGGCGGGUCGGUUGGACAUGAGGAUCACCCAUGUAGAAGGACCGGUGGACUCCGCCGGUAGGAUAUACAUUUGGUG	41.6	30.1		
CAUCUGUGAGGAUAUGGUGAGUAGUGCCUGAGCGCUGCUCACCAGAAGGCACAUGAGGAUCACCCAUGUAUGAA	52.6	214		
CGAUAUAUGAAGGGCAAAGGCCCACAUGAGGAUCACCCAUGUAGAAGGCGAUCCGCAACGCGGAUCGAGGAUAUAUAGUAUACA	8.45	8.1		
CCCUGAGACCGGUUAAUUGGCUGAUAGGAUAUCCUCGGACAUGAGGAUCACCCAUGUUAACUAUUGGAGAAGGGUCAGCGAAAG			448	216
CGAUUUUAUAGAGGAUAUGUUUAACAUGAGGAUCACCCAUGUGAGGUGGAAAUAUUUAAUUACAUACAGAAGGCUAUACAAUCG	234	180		
UAAAAGACUAGCAAAUAAGUUCCACAUGAGGAUCACCCAUGUCAGGAUAUGAGCAGCAAAGCUGCUCAGAAGGGAUAGCUAGUC	6.45	6.39		
CAGAAGUCAGGAUAUGCAUGGCGGGACUUGCGUCGUGGCGUGCAGAAGGGACAUGAGGAUCACCCAUGUAAAGA	52.5	62.4		
CCUUUCGGUGUCAGGAUAUACUGCGCCUGGCGCAAGUAGAAGGGACAUGAGGAUCACCCAUGUAGCGGGACCGA	73.7	81.9		
GAAUUAUUGAUCCAAUUUUACAACAUGAGGAUCACCCAUGUGCAGGAUAUCGUGUGUUUUAUAUUCGAGAAGGGCAUGAACUUU	213	495		
GUGUAGAUAGGAUAUGCAAGAGUCUAGCGAAGCUAGAUUCUACAUGAGGAUCACCCAUGUAGAAGGGUCUACAC	18.3	16.1		
CCAUAAAAGAUCCAAAAUUACAACAUGAGGAUCACCCAUGUGCAGGAUAUCGUGAAAGUAAAAUACGAGAAGGGCAAAAACUGC	440	454		
AACUGACGACAUCAGUUGCGUAGGCAGGAUAUACAUGAGGAUCACCCAUGUGCAUGAUGCUACGAGUAGAAGGGCCGAGGCGAU	6.77	13.4		
GUCGUGUUAGGAUAUGGCAACGGCGGCGAAAGUUGUUGUUGUUAGAAGGAACAUGAGGAUCACCCAUGUAUGAC	37.7	113		
GCGUUCAUGUAGAAGGUACCUACAACAUAUUAUAAACGCUAGACACAUGAGGAUCACCCAUGUUGUAAGGAUAUACAUGAACGC			49	22
UUGAUGUCAUCAGGAUAUAGUAUUUAAGACAUAUAUUUUUUCAAACAUGAGGAUCACCCAUGUCGCUAGAAGGGAUUAUAGAUU	41	35.6		
UUAAAACAUGAGGAUCACCCAUGUGAGGAUAUGAGCCGACUGUCCUGUCGGCAUGUAGUCAGAAGGUGCAGGGU	62.2	109		
CUCGUGUCAGGAUAUGGAAGGCCGUUUGAUUAACGAGGGUACUAGAAGGGACAUGAGGAUCACCCAUGUAAAAA	37.7	57.6		
GAGCUGCAGACAGGAUAUGAGACCGCCACGGUCUCAGAAGGGUCAUGUUCUACAUGAGGAUCACCCAUGUCGGACAGCUCGAAG			140	11.8
CGCAGGAUACAGAAGGAGUUAUUGAGAGGUUUACUAGGAUAUGUUCACAUGAGGAUCACCCAUGUCAUAUGGUUUUUUAUUGCG	12.5	11.7		
AAAAGACAUGAGGAUCACCCAUGUAAAAACAUAGGAGGAUAUGUUUGGAAACUAGACUGAACAGAAGGCCUUUGUC			22.9	17
UUACCUCAUGAGAAGGCGAUCAUGAAACAUGAUCGAGGAUAUCAUGUAAACAUGAGGAUCACCCAUGUAUGGGUAUUAUGGUAA			166	44.1
AGUUCUUGUGAAGGAUAUACGGCGGGUCGCGCAGUAGAAGGUCACAUGAGGAUCACCCAUGUCGACAAUGUGCAGUAUCGACAA	135	271		
GGAAAUCAUGUAGGAUAUGCAUGGCGAAGCUACGCAGAAGGACAUGAGGAUCACCCAUGUUAUAGCGUCCGAGAAAGGAUGCAA	111	167		
CGUGCGUAUGUGAGGAUAUGCUGGUCCUUGGAUCAGCAGAAGGCACAUGAGGAUCACCCAUGUGGUGUCGUACC	262	44.1		

Sequence	apparent Kd [1] [nM]	apparent Kd [2] [nM]	apparent Kd [3] [nM]	apparent Kd [4] [nM]
UGAUCUUACAUGAGGAUCACCCAUGUAGGCCUGUAACUAACCAGAAGGCACGUAGAGUAAAACAGUGAGGAUAUGGAUGACGUA			22.4	9.35
ACCAAUGCAGGAUAUACAUGAGGAUCACCCAUGUAUAACCUACAUAGGUGAUCCUCAUGUAGAAGGGCAUUGGA	12.8	10		
UGGUACUAGGGAGGAUAUGGGAAGAUACAUGAGGAUCACCCAUGUUUAAGAAUGCCGAGAGGCAACUAGAAGGACCUAGUACCU			896	63.6
AAGAAGCACGCAGGAUAUCUCACCCAUGUAAGAAGAGAAGGGCGACAUGAGGAUCACCCAUGUCAACAUGAGGAUCACCCAUGU	62.2	87.8		
UAUAUAAUAAGAGCUGGACUUCAAACAUGAGGAUCACCCAUGUAGGAUAUCAGCACGAUAAGUGCUGAGAAGGACAACCAGCUC	16.5	16.8		
AUUUAUGGCCAGAAGGACAUGAGGAUCACCCAUGUAGGAUAUGGACGAUUUUACUCGGCGGUUUGUUUAGGAAGCACCGGCGGU			8	6.32
GGUCCAUUAUGAGGAUAUGGCACCUUAUUGGUGCCAGAAGGCAUGUCUAUAGACAUGAGGAUCACCCAUGUAUUAAUUUGGACC			360	41.4
AAACUCAUGCAGAAGGGACAAACGGGUGGGAUCUGCAUGUGCACAUGAGGAUCACCCAUGUGGUGUCAGGAUAUGCUGGGCACG	102	75.2		
AUGUGAGCAGGAUAUGCAGGUGUGCCGGAAGAAAGAAGAGGACAUGAGGAUCACCCAUGUAGAAGGGCUAGCCC	49	31.3		
UCACGGUAUGUAGGAUAUGCAUAGCAUUGCUAUGCAGAAGGACAUGAGGAUCACCCAUGUAUGUAUUCCAUACUAUUCCCGUGU	6.18	6.09		
GUGGCACAUGAGGAUCACCCAUGUAGGUAGAACAUAGGAUAUCACCAACAAAAUACCUGGUGAGAAGGAUGAUGCC			166	59.8
UGUACGUGAGGAUAUGGACGUAUCGAAGACAAGCUACGAUACCAGAAGGUACAUGAGGAUCACCCAUGUGGUUC	376	370		
GUACUGAAGCUUUGCUUUAGUCGUACAUGAGGAUCACCCAUGUAGGAUAUGGUAAGCUUUGCUUACUAGAAGGAUAGAGUGAUC	119	50.2		
GAUAGGAAGUAAGGAUAUAGACAUGAGGAUCACCCAUGUCUGUGCCGCGUGGAUGAAGGGAGUGUCUAGAAGGUACUGCUCUGU	15.5	7.5		
UGUAAUGCUAUUGCAGAGGUUUAGAAGGAUAUACAUCGACAUGACCGUACAUGAGGAUCACCCAUGUAGAAGGUCUAACUUCUU	4.95	4.91		
GUGGUCAGACAUGAGGAUCACCCAUGUGGAAUAAAUAACACACAGGAUAUGUAAUAUAGGAUAUAACAGAAGGGUGGAUUGGUG			318	168
UAAUUUUGUCAAGGAUAUGUAAUAUAGAUUUGAAAACAUGAGGAUCACCCAUGUAUAUGGUGGGAACAGAAGGUGAAUGGAGAA	252	242		
AAAGUGUCAGGAUAUACAUGAGGAUCACCCAUGUAUCUUUUUGAUCGUAGGGUGCACCGUAGAAGGGACACUCC	27.4	37.1		
CAGGUAGACUGAGGAUAUACAAUAAAGACCUAGUCUAUCUAGGUCUCCACAUGAGGAUCACCCAUGUAGAAGGCAGUCUGCCUG	18.1	44.2		
GGGUACAUCGGAGGAUAUCAUGUAAAUACAUGAGGAUCACCCAUGUCGAUGGAGACAUCGGAGAUUGAGAAGGCCGAUGUAGCG			190	9.12
AGAUAACAUGUAGGAUAUCGAGGCCUGAGGCCUCGAGAAGGACAUGAGGAUCACCCAUGUAGUUGUACUAUGGGAUCACGCACU	620	186		
CGUUUAUUUAUGGGUUUAGAUUAUGAGGAUAUCAUUUUUUUAUACAUGAGGAUCACCCAUGUUACUGAGAAGGCAUAAUUAACG			16.4	7.09
GGGAUGCUAGGAUAUACAUCGGGCUCCAGGAUGUUCCGGGAACAUGAGGAUCACCCAUGUAGAAGGAGCUAAAG	67.9	53.5		
UUUGGGCCUGUGAGGAUAUGCCCGGGUAAAUUUGGGCAGAAGGCACAUGAGGAUCACCCAUGUAAGGGCCCGGG	31.5	21.4		
